Experiments:
[1] = NADPH-dependent metabolism by monkey liver microsomes; assay type: in vitro ADME; conditions: monkeys, 10 and 100 µM, up to 6 h
[2] = Metabolite profiling of mouse plasma, urine and feces by radio-HPLC; assay type: in vivo, mouse (NMRI); conditions: for dose excreted: NMRI, mouse
Method in brief: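 Mouse samples after i.v. [14C]-test compound, 2.5 mg/kg. Plasma at 0.1 and 0.25 h was extracted twice with ethanol. Fecal precipitates were sonicated with ethanol at 40°C/2 h, and unextracted residue was combusted. Extracts ran on isocratic radio-HPLC: acetonitrile/0.05 mol/L ammonium acetate pH 4 (19/80, v/v), RP8e column, 1 mL/min, UV 230 nm plus radiodetector. Excreted radioactivity was given as % dose.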

[3] = tested on: sandwich‐cultured mouse (NMRI) hepatocytes; experiment: Hepatobiliary disposition in sandwich-cultured mouse hepatocytes; assay type: in vitro ADME; conditions: for BEI / CLbiliary / Intracellular concentration / Cellular accumulation Avg. / Total accumulation Avg.: 20 min; for Cellular accumulation Avg. / Total accumulation Avg.: mean ± SD of triplicate wells
[4] = tested on: human hepatocytes; experiment: Metabolism in cultured human hepatocytes; assay type: in vitro ADME; conditions: 1 and 10 µg/mL, up to 24 h
[5] = Plasma pharmacokinetics in rabbit after i.v. infusion; assay type: in vivo, Chinchilla rabbit
Method in brief: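 Chinchilla rabbits received a 4-h infusion into the ear vein at 50, 150 or 450 mg/kg/d. Plasma was sampled before and at 2, 4, 4.25, 4.5, 5, 7 and 10 h after infusion start.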

[6] = NADPH-dependent metabolism by human liver microsomes; assay type: in vitro ADME; conditions: humans, 10 and 100 µM, up to 6 h
[7] = Plasma pharmacokinetics in rat after i.v. bolus; assay type: in vivo, Wistar rat; conditions: for clearance / half-life: in vivo
Method in brief: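 Wistar rats, intravenous bolus. Plasma was sampled at 0.1, 0.25, 0.5, 1, 2, 4 and 6 h postadministration.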

[8] = tested on: human suspension hepatocytes; experiment: Uptake into human suspension hepatocytes; assay type: in vitro ADME
Method in brief: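 Cryopreserved human hepatocytes in suspension, transporter function verified by the supplier. Test compound was applied at 10 μmol/L, 250 μmol/L and 10 mmol/L for 1 to 30 or 90 min. Cells were separated from buffer by the oil-layer method, and drug in both compartments was quantified over time by LC/MS/MS. Nonspecific transporter inhibition used rifampicin 20 μmol/L, cyclosporine A 20 μmol/L and quinidine 100 μmol/L.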

[9] = Distribution of radioactivity in pigmented mice; assay type: in vivo; conditions: eyes and skin
[10] = Plasma pharmacokinetics in mouse after i.v. bolus; assay type: in vivo, mouse (NMRI); conditions: for level at 0.1 h / level at 0.25 h / level at 2 h: NMRI, plasma
Method in brief: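 Male and female NMRI mice, i.v. bolus of [14C]-test compound, 2.5 mg/kg (4.2 μmol/kg). Blood was taken by exsanguination under anesthesia (n = 3/time point) and spun 2 min at 10,000g. Plasma was counted by LSC from predose to 72 h. A separate unlabeled-dose study gave plasma from predose to 8 h for parent by validated LC/MS/MS. Noncompartmental analysis was used, with clearance related to hepatic blood flow.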

[11] = Biological stability of the radiolabel; assay type: in vivo, rat; conditions: rats, within 72 h after dosing
[12] = Quantitative tissue distribution; assay type: in vivo, mouse (NMRI); conditions: for dose found in the carcasses: 24 h postdose
Method in brief: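 Male and female NMRI mice got i.v. [14C]-test compound, 2.5 mg/kg (n = 3/time), with tissues excised at 0.1, 0.5, 2, 8 and 24 h. Larger organs were homogenized and small tissues taken whole. Carcasses were included. Samples were dried at about 60°C for 12 h, combusted in a sample oxidizer and read by LSC.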

[13] = tested on: rat hepatocytes; experiment: Metabolism in cultured rat hepatocytes; assay type: in vitro ADME; conditions: 1 and 10 µg/mL, up to 24 h

For `CC(C)[C@H]1C(=O)N[C@@H](CCCN=C(N)N)C(=O)NCC(=O)N[C@@H](CC(=O)O)C(=O)N[C@H](Cc2ccccc2)C(=O)N1C` [cilengitide, cyclo‐(Asp‐D‐Phe‐N‐MeVal‐Arg‐Gly)], the “metabolism by liver microsomes” value [1] was “poorly metabolized”, the dose excreted ([2]; female, feces) was 66.2% and the dose excreted ([2]; female, feces, iv, 2.5 mg/kg) was 66%. For the same compound, the dose excreted ([2]; female, urine, iv, 2.5 mg/kg) was 28%, the “unchanged drug in feces (fecal/biliary secretion)” value ([2]; male mice) was 87.2 % of the administered dose and the dose excreted ([2]; male, feces, iv, 2.5 mg/kg) was 87%. The dose excreted ([2]; male, urine, iv, 2.5 mg/kg) was 7%, the uptake into hepatocytes [3] was “fairly robust” and the BEI ([3]; 10 μmol/L) was 29.3%. For the same compound, the CLbiliary ([3]; 10 μmol/L) was 0.701 mL/min/kg, the Intracellular concentration ([3]; 10 μmol/L) was 4.13 µM and the “Cellular accumulation Avg.” value ([3]; 10 μmol/L) was 33.3 ± 1.4 pmol/mg. For the same compound, the “Total accumulation Avg.” value ([3]; 10 μmol/L) was 47.1 ± 1.7 pmol/mg, the BEI ([3]; 250 μmol/L) was 43.3% and the CLbiliary ([3]; 250 μmol/L) was 2.74 mL/min/kg. For the same compound, the Intracellular concentration ([3]; 250 μmol/L) was 219 µM, the “Cellular accumulation Avg.” value ([3]; 250 μmol/L) was 1768 ± 14 pmol/mg and the “Total accumulation Avg.” value ([3]; 250 μmol/L) was 3115 ± 32 pmol/mg. For the same compound, the “biliary efflux (BEI)” value ([3]; 10 and 250 μmol/L) was 30–40%, the “intracellular concentration (Cic)” value ([3]; exposure 10 μmol/L) was 4.13 µmol/L and the “intracellular concentration (Cic)” value ([3]; exposure 250 μmol/L) was 219 µmol/L. For the same compound, the “metabolism by cultured hepatocytes” value [4] was “poorly metabolized”, the level at 4 h ([5]; Chinchilla, rabbit, plasma, iv, 50 mg/kg) was 34200 to 38500 ng/mL and the “clearance in comparison to hbf” value ([5]; female rabbits) was roughly 15%. The clearance ([5]; rabbit, in vivo) was 6 mL/min/kg, the half-life ([5]; rabbit, in vivo, 450 mg/kg, apparent half‐life, rabbit, 450 mg/kg dose group) was roughly 60 min and the “metabolism by liver microsomes” value [6] was “poorly metabolized”. For the same compound, the “clearance as share of hepatic blood flow (hbf)” value (from here on “clearance as share”) [7] was “approximately 20%”, the level at 0.1 h ([7]; Wistar, plasma, iv, 2.5 mg/kg) was 5360 to 5870 ng/mL and the clearance [7] was 16.3 mL/min/kg. For the same compound, the half-life [7] was 30 min, the clearance ([7]; iv, 2.5 mg/kg) was roughly 16.3 mL/min/kg and the half-life ([7]; iv, 2.5 mg/kg) was 14.4 to 30 min. For the same compound, the “active uptake in human hepatocytes” value [8] was “no active uptake”, the “dependency of uptake on drug concentration” value ([8]; 10 μmol/L, 250 μmol/L and 10 mmol/L) was “no clear dependency on drug concentration” and the “effect of inhibitor cocktail on distribution into hepatocytes” value ([8]; 20 μmol/L rifampicin, 20 μmol/L cyclosporine A, 100 μmol/L quinidine) was “no relevant inhibition”. For the same compound, the “time after which distribution into hepatocytes was almost complete” value ([8]; human suspension hepatocytes) was 1 to 4 min, the “uptake into human hepatocytes” value ([8]; suspension, 10 μmol/L, 250 μmol/L and 10 mmol/L) was “minor” and the melanin binding [9] was “no relevant melanin binding”. The “clearance as share” value ([10]; female mice) was 60%, the level at 0.1 h ([10]; female, mouse, iv, 2.5 mg/kg) was 2490 ng/mL and the level at 0.25 h ([10]; female, mouse, iv, 2.5 mg/kg) was 448 ng/mL. For the same compound, the level at 2 h ([10]; female, mouse, iv, 2.5 mg/kg) was 6.3 ng/mL, the “clearance as share” value ([10]; male mice) was 105% and the level at 0.1 h ([10]; male, mouse, iv, 2.5 mg/kg) was 1240 ng/mL. It also gave a level at 0.25 h ([10]; male, mouse, iv, 2.5 mg/kg) of 439 ng/mL, a level at 2 h ([10]; male, mouse, iv, 2.5 mg/kg) of 8 ng/mL and a clearance ([10]; mouse, in vivo, Plasma CL, value used for allometry) of 63.5 mL/min/kg. It also gave a Vd ([10]; mouse, in vivo, Vdss, range over both species (mouse and monkey)) of 0.32 to 1.6 L/kg, an AUC ([10]; mouse, in vivo, iv, 2.5 mg/kg, AUC0‐∞ of parent drug, male mice, 2.5 mg/kg i.v.) of 440 ng·h/mL and a Vd ([10]; mouse, in vivo, iv, 2.5 mg/kg, apparent Vdss, female mice, 2.5 mg/kg i.v.) of 0.56 L/kg. It also gave a Vd ([10]; mouse, in vivo, iv, 2.5 mg/kg, apparent Vdss, male mice, 2.5 mg/kg i.v.) of 1.6 L/kg, a clearance ([10]; mouse, in vivo, iv, 2.5 mg/kg, plasma clearance, female mice, 2.5 mg/kg i.v.) of 53.3 mL/min/kg and a clearance ([10]; mouse, in vivo, iv, 2.5 mg/kg, plasma clearance, male mice, 2.5 mg/kg i.v.) of 94.7 mL/min/kg. The half-life ([10]; mouse, in vivo, t1/2, mouse, value used for allometry) was 20.4 min, the “dose exhaled as [^14C]‐CO2” value [11] was “less than 0.1 % of the dose” and the “dose found in the carcasses” value ([12]; female mice) was 0.4 % of the dose. For the same compound, the “dose found in the carcasses” value ([12]; male mice) was 0.8 % of the dose, the “concentrations in reproductive organs relative to plasma” value ([12]; mice, after 8 h) was 6–14 times higher and the “metabolism by cultured hepatocytes” value [13] was “poorly metabolized”.
